Results from ChEMBL document CHEMBL5335790, “Design, synthesis and biological evaluation of novel 2,4-thiazolidinedione derivatives able to target the human BAG3 protein” (Eur J Med Chem, 2023).
Activity calls are given as the source filed them. The rule behind the calls is not given here.

What was measured:
[1] = biological target: T1, BAG family molecular chaperone regulator 3 (Homo sapiens, UniProt O95817); test: Binding affinity to CM4 sensorchip immobilized C-terminal His tagged human BAG3 transfected in HEK293T cells assessed as binding capacity at 50 uM by SPR analysis
T1 sequence (O95817 whole entry): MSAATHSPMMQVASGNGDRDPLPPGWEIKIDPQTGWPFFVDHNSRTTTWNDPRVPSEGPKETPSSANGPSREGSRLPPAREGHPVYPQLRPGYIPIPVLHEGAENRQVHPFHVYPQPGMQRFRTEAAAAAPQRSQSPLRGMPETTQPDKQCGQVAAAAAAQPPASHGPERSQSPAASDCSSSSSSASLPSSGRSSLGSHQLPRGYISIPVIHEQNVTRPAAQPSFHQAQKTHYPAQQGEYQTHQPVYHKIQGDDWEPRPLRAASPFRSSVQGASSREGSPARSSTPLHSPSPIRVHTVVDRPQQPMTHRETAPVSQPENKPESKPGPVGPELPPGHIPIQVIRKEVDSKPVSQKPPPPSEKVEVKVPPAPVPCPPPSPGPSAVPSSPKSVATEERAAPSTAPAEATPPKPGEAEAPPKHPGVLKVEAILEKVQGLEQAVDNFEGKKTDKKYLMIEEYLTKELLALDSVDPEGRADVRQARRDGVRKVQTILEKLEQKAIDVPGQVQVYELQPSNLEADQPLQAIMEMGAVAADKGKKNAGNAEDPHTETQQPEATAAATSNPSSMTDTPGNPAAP
How it was run: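 SPR screen on BAG3-His amine-coupled to a CM4 chip at 60 µg/mL in pH 2.8 acetate. Compound at 50 µM in PBS with 5% DMSO and 0.05% P20 was injected for 90 s at 30 µL/min, then washed. Chip regenerated with 10 mM glycine pH 3. Bound RU read at equilibrium against a void flow cell; 3–10 repeats, mean ± SEM.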

[2] = system: RS4-11; test: Antiproliferative activity against human RS4-11 cells assessed as cell growth inhibition incubated for 72 hrs by resazurin dye based analysis; format: functional
How it was run: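 Cells seeded at 2000/well, treated 24 h later with compounds in a 6-point 2-fold dose series, duplicate wells, two independent experiments. After 72 h, resazurin was added at 44 µM final for 3 h at 37 °C and fluorescence was read at 590 nm. Viability was normalized to 1 µM bortezomib (positive) and 0.5% DMSO (negative) controls. GI50 is the mean ± SEM of dose-response curves.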

[3] = Cytotoxicity against resting human PBMC cells assessed as cell growth inhibition incubated for 72 hrs by MTT assay; format: toxicity, cell-based
[4] = system: HD-MB03; test: Induction of cell cycle arrest in human HD-MB03 cells assessed as accumulation of cells at S phase at 10 uM incubated for 48 hrs by RNase/PI staining based cytofluorimetric analysis (reference value: 40.9%); format: functional
[5] = system: HD-MB03; test: Induction of cell cycle arrest in human HD-MB03 cells assessed as accumulation of cells at G2/M phase at 10 uM incubated for 48 hrs by RNase/PI staining based cytofluorimetric analysis (reference value: 4.4%); format: functional
[6] = system: HD-MB03; test: Induction of cell cycle arrest in human HD-MB03 cells assessed as accumulation of cells at S phase at 10 uM incubated for 72 hrs by RNase/PI staining based cytofluorimetric analysis (reference value: 40.9%); format: functional
[7] = system: HD-MB03; test: Induction of cell cycle arrest in human HD-MB03 cells assessed as accumulation of cells at G2/M phase at 10 uM incubated for 72 hrs by RNase/PI staining based cytofluorimetric analysis (reference value: 4.4%); format: functional
[8] = system: HD-MB03; test: Induction of apoptosis in human HD-MB03 cells at 20 uM by Annexin V-FITC/PI staining based cytofluorimetric analysis; format: functional, cell-based; settings: time 48-72 hrs, TDE = time-dependent effect
How it was run: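 HD-MB03 cells treated with 20 µM, then stained with annexin V-FITC and PI and analysed by flow cytometry. Mean ± SEM of three independent experiments; 2-way ANOVA with Tukey correction.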

[9] = system: HD-MB03; test: Induction of autophagy in human HD-MB03 cells assessed as increase in LC3 green fluorescence at 20 uM incubated for 24 hrs in presence of chloroquine by immunofluorescence analysis; format: functional, cell-based
How it was run: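 HD-MB03 cells transfected with a fluorescent LC3 plasmid, then treated 24 h later with 20 µM, alone or with chloroquine, for 24 h. Live cells stained 30 min with 50 nM LysoTracker Red and 10 µM Hoechst, then imaged by confocal microscopy. Fluorescence per field was expressed relative to DMSO control set to 1. Mean ± SD of three experiments; 2-way ANOVA.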

[10] = system: HD-MB03; test: Induction of apoptosis in human HD-MB03 cells assessed as cell shrinkage at 20 uM incubated for 24 hrs in presence of chloroquine by bright field imaging analysis; format: functional, cell-based
[11] = system: HD-MB03; test: Sensitization of chemotherapy induced cytotoxicity against human HD-MB03 cells assessed as inhibition of cell growth at 2.5 uM incubated for 72 hrs in presence of 2 unit of vincristine, etoposide, cisplatin, cyclophosphamide by resazurin dye based analysis (reference value: 97.7 +/- 1.3%); format: functional
[12] = system: HD-MB03; test: Sensitization of chemotherapy induced cytotoxicity against human HD-MB03 cells assessed as inhibition of cell growth at 5 uM incubated for 72 hrs in presence of 0.25 unit of vincristine, etoposide, cisplatin, cyclophosphamide by resazurin dye based analysis (reference value: 73.44 +/- 0.92%); format: functional
[13] = system: HD-MB03; test: Sensitization of chemotherapy induced cytotoxicity against human HD-MB03 cells assessed as inhibition of cell growth at 5 uM incubated for 72 hrs in presence of 2 unit of vincristine, etoposide, cisplatin, cyclophosphamide by resazurin dye based analysis (reference value: 97.7 +/- 1.3%); format: functional
[14] = system: HD-MB03; test: Sensitization of chemotherapy induced cytotoxicity against human HD-MB03 cells assessed as inhibition of cell growth at 10 uM incubated for 72 hrs in presence of 0.12 unit of vincristine, etoposide, cisplatin, cyclophosphamide by resazurin dye based analysis (reference value: 51.43 +/- 1.17%); format: functional
[15] = system: HD-MB03; test: Sensitization of chemotherapy induced cytotoxicity against human HD-MB03 cells assessed as inhibition of cell growth at 10 uM incubated for 72 hrs in presence of 0.5 unit of vincristine, etoposide, cisplatin, cyclophosphamide by resazurin dye based analysis (reference value: 83.74+/- 0.54%); format: functional
[16] = system: HD-MB03; test: Sensitization of chemotherapy induced cytotoxicity against human HD-MB03 cells assessed as inhibition of cell growth at 10 uM incubated for 72 hrs in presence of 1 unit of vincristine, etoposide, cisplatin, cyclophosphamide by resazurin dye based analysis (reference value: 91.53 +/- 1.15%); format: functional
[17] = system: HD-MB03; test: Sensitization of chemotherapy induced cytotoxicity against human HD-MB03 cells assessed as inhibition of cell growth at 20 uM incubated for 72 hrs in presence of 0.5 unit of vincristine, etoposide, cisplatin, cyclophosphamide by resazurin dye based analysis (reference value: 83.74+/- 0.54%); format: functional
[18] = system: HD-MB03; test: Sensitization of chemotherapy induced cytotoxicity against human HD-MB03 cells assessed as inhibition of cell growth at 20 uM incubated for 72 hrs in presence of 1 unit of vincristine, etoposide, cisplatin, cyclophosphamide by resazurin dye based analysis (reference value: 91.53 +/- 1.15%); format: functional
[19] = system: HD-MB03; test: Cytotoxicity against human HD-MB03 cells assessed as inhibition of cell growth at 5 uM incubated for 72 hrs by resazurin dye based analysis relative to control; format: functional
How it was run: (§1)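 Resazurin viability in HD-MB03 cells, 2000/well, single-agent arm of the 6x6 matrix. Inhibitor was added 24 h after seeding, in a 6-point 2-fold series, duplicates, two independent experiments. After 72 h exposure, resazurin was added at 44 µM final for 3 h at 37 °C and fluorescence read at 590 nm. Viability normalized to 1 µM bortezomib and 0.5% DMSO controls.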

[20] = system: HD-MB03; test: Cytotoxicity against human HD-MB03 cells assessed as inhibition of cell growth at 10 uM incubated for 72 hrs by resazurin dye based analysis relative to control; format: functional; how it was run: as §1
[21] = system: HD-MB03; test: Cytotoxicity against human HD-MB03 cells assessed as inhibition of cell growth at 20 uM incubated for 72 hrs by resazurin dye based analysis relative to control; format: functional; how it was run: as §1
[22] = biological target: T1, BAG family molecular chaperone regulator 3; test: Binding affinity to C-terminal His tagged human BAG3 transfected in HEK293T cells assessed as protein-ligand complex formation by measuring saturated protein magnetization via intermolecular spin-diffusion at 125 uM by STD NMR experiment

**Q.** For CC(C(=O)N1CCOCC1)N1C(=O)S/C(=C\c2cccc(O)c2O)C1=O (racemic), which Activity [1] is on record?
**A.** > 5 RU

**Q.** What about the GI50 [2] of the same compound?
**A.** 6.7 µM

**Q.** What about the GI50 at 72 h [3] of the same compound?
**A.** > 100 µM

**Q.** What about the Activity [4] of the same compound?
**A.** 41.44%

**Q.** And the Activity [5]?
**A.** 6.11%

**Q.** What about the Activity [6] of the same compound?
**A.** 24.8%

**Q.** And the Activity [7]?
**A.** 1.2%

**Q.** And the Activity [8]?
**A.** Tde

**Q.** And the Activity [9]?
**A.** inactive

**Q.** What about the Activity [10] of the same compound?
**A.** Active

**Q.** And the inhibition at 2.5 µM [11]?
**A.** 95.4%

**Q.** And the inhibition at 5 µM [12]?
**A.** 76.7%

**Q.** And the inhibition at 5 µM [13]?
**A.** 95.2%

**Q.** And the inhibition at 10 µM [14]?
**A.** 75.8%

**Q.** What about the inhibition at 10 µM [15] of the same compound?
**A.** 89.1%

**Q.** What about the inhibition at 10 µM [16] of the same compound?
**A.** 92%

**Q.** And the inhibition at 20 µM [17]?
**A.** 87.7%

**Q.** And the inhibition at 20 µM [18]?
**A.** 89.1%

**Q.** And the inhibition at 5 µM [19]?
**A.** 3%

**Q.** And the inhibition at 10 µM [20]?
**A.** 26.8%

**Q.** And the inhibition at 20 µM [21]?
**A.** 52.9%

**Q.** And the Activity [22]?
**A.** Active
